Screening data deposited in PubChem by several laboratories.
Only some compounds are listed: those with a hit (about 2% of all), similar ones and a draw of the others.
PABP FP inh: PABP poly(A) RNA binding inhibitors, primary screen, biochemical, fluorescence polarization, uHTS; inhibition, % at 35 µM; 290,000 compounds, 1% hits; AID 2014, 2009;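 further: calls also rest on retests at 20 µM and on dose response follow-up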
NS3 helicase inh: inhibitors of HCV NS3 helicase, primary screen, biochemical, Cy5 molecular beacon fluorescence | inhibition, % at 10.9 µM | 290,000 compounds, 0.56% hits | Hepatitis C virus NS3 helicase | NS3 helicase DNA unwinding;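 active means inhibition above the mean of all tested compounds plus 3 SD, set per campaign, cut at about 35% in these data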
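Control set: DMSO versus 110 µM thioflavine S; Material: NS3 helicase fragment of HCV; Measured by: Cy5 fluorescence at 0 and 60 min, beacon hairpin quenching; Read-out basis: percent inhibition from t60/t0 fluorescence ratio; Times: reaction time 60 min, 25 °C; Repeats: single replicate; Compound dosing: single dose, 10.9 µM nominal final, DMSO 0.8% final.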
MLLE-PAM2 inh: inhibitors of PABP1 MLLE–PAM2 peptide binding, primary screen, biochemical, fluorescence polarization, FITC-PAM2, GST-MLLE | AID 588489, 2011 | inhibition, % at 20 µM | 360,000 compounds, 0.36% hits | Polyadenylate-binding protein 1 (Homo sapiens), P11940; in the data active means inhibition above about 35%, passing the limit was not always enough
DNA FID counter-1: compounds displacing fluorescent DNA intercalator, primary screen, artefact control for HCV NS3 helicase inhibitor project, biochemical, FID fluorescence; inhibition, % at 7.9 µM; DNA fluorescent intercalator displacement; AID 1845, 2009; 290,000 compounds, 0.17% hits; in the data active means inhibition above about 37%;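 further: higher means more ethidium bromide displaced from hairpin DNA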
core dimer inh: inhibitors of HCV core protein dimerization, primary screen, biochemical, TR-FRET, high-throughput; TR-FRET GST/Flag-core106 dimerization, 1536-well; 300,000 compounds, 0.33% hits; inhibition, % at 5 µM;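 active means inhibition above the mean of all tested compounds plus 3 SD, set per screening campaign, cut at about 45% in these data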
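Assay system: Tagged HCV core106 pair (GST and Flag) | Buffer or medium: KF-containing HEPES buffer, pH 7.45, DTT, CHAPS, BSA | Also added: Eu donor and XL665 acceptor anti-tag antibodies | Dosing: One concentration, 5 µM, in 0.5% DMSO | Timing: 4 h at 22.5 °C | Technique: TR-FRET 671 and 617 nm emission | Repeats: Singlicate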
eIF4H FP inh: human eIF4H binding inhibitors, primary screen, translation initiation inhibitor project, biochemical, uHTS, fluorescence polarization. Eukaryotic translation initiation factor 4H (Homo sapiens), Q15056. eIF4H fluorescence polarization binding assay. inhibition, % at 35 µM. 290,000 compounds, 0.94% hits. AID 2012, 2009;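 further: calls also rest on retests at 20 µM and on dose response follow-up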
NS3 hel confirm: HCV NS3 helicase inhibitors, retest, confirmation, biochemical, Cy5 molecular beacon fluorescence, triplicate. shares compounds with NS3 helicase inh. NS3 helicase DNA unwinding. 1,600 compounds, 31% hits. inhibition, % at 10.9 µM. AID 1943, 2009;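 active means inhibition above the mean of all tested compounds plus 3 SD, cutoff set per campaign, cut at about 36% in these data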
DNA FID counter-2: compounds displacing fluorescent DNA intercalator, artefact control for HCV NS3 helicase inhibitor project, biochemical, FID fluorescence, triplicate; shares compounds with NS3 helicase inh; 1,600 compounds, 4% hits; DNA fluorescent intercalator displacement; inhibition, % at 7.9 µM; in the data active means inhibition above about 37%;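 further: higher means more displacement of ethidium bromide from the DNA hairpin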
FID counter DR: compounds displacing fluorescent intercalator from DNA, dose response, counter-screen for HCV NS3 helicase inhibitor project, biochemical, fluorescence; IC50, µM; 120 tested, under 10 active; AID 2172, 2009; fluorescent intercalator displacement from DNA; shares compounds with NS3 helicase inh
A number is an active result; – = inactive; ? = inconclusive; · = no result shown; + = active, no number. Unless noted, how the calls were made is not given here.

SMILES	PABP FP inh	NS3 helicase inh	MLLE-PAM2 inh	DNA FID counter-1	core dimer inh	eIF4H FP inh	NS3 hel confirm	DNA FID counter-2	others
O=C1NC(=O)C(=Cc2ccc(Sc3ccccc3)o2)C(=O)N1	?	–	–	–	–	?	·	·
COc1ccc(C(c2nnnn2C2CCCC2)N2CCC3(CC2)C(=O)NCN3c2ccccc2)cc1 (stereo not given)	·	·	–	·	·	·	·	·
Cc1c(OC(=O)N(C)C)ccc2c1O/C(=C\c1ccco1)C2=O	–	59	–	–	·	–	–	–
CN1CCN(S(=O)(=O)c2cnc(Cl)c(Br)c2)CC1	–	–	–	–	–	–	·	·
CCc1ccc(N2C(=O)NC(=O)/C(=C\c3cc(C)n(-c4cc(C(=O)O)cc(C(=O)O)c4)c3C)C2=O)cc1	–	40	–	–	–	–	–	–
CCOc1ccc(N2C(=O)/C(=C/c3ccc(C)o3)C(=O)NC2=S)cc1	–	49	–	–	–	–	70	–
Cc1ccc(N2C(=O)NC(=O)/C(=C\C=C\c3ccco3)C2=O)cc1C	–	38	–	–	–	?	62	–	FID counter DR=–
CCOC(=O)CNC(=O)N1Cc2ccc(Br)cc2-n2nncc2C1	·	·	–	·	·	·	·	·
CC(C)c1ccc(-n2c(O)c(C=NC(CCS(C)=O)C(=O)O)c(=O)[nH]c2=S)cc1 (stereo not given)	–	40	–	–	–	–	–	–
O=C1NC(=O)N(Cc2ccc(F)cc2)C(=O)/C1=C\C=C\c1ccco1	?	41	–	–	–	?	–	–
O=C1NC(=O)N(c2ccccc2)C(=O)/C1=C/C=C/c1ccco1	?	45	–	–	–	?	–	–
NC1CC2CCCCC2CC1(O)c1ccccc1 (stereo not given)	·	·	–	·	·	·	·	·
CCN(CC)c1ccc(/C=C2\C(=O)NC(=O)N(Cc3ccco3)C2=O)cc1	–	–	–	–	–	?	·	·
Cc1ccc(N2C(=O)/C(=C/c3ccc(CN(CCC#N)S(C)(=O)=O)o3)C(=O)NC2=S)cc1C	–	44	·	–	51	–	66	–
CC(C)CN1Cc2cc(-c3cccc(F)c3)ccc2-n2nncc2C1	·	·	–	·	·	·	·	·
Nc1ncn[nH]1	·	·	–	·	–	·	·	·
COc1cc(N2CCOCC2)ccc1C=C1C(=O)NC(=O)NC1=O	4.4	–	–	–	–	69	·	·
CC1Oc2cc3c(-c4c(O)cc(O)c5c(O)c6c(cc45)OC(C)C(C)C6=O)c(O)cc(O)c3c(O)c2C(=O)C1C (stereo not given)	79	50	–	–	–	90	96	64
CC(=O)N(C)C1=Nc2ccc(Cl)cc2C(c2ccccc2)=[N+]([O-])C1	·	·	–	·	·	·	·	·
O=C(N/N=C/c1c(O)n(-c2ccccc2)c(=S)[nH]c1=O)c1ccccc1	–	–	–	–	–	–	·	·
O=C(O)c1ccccc1-c1ccc(C=C2C(=O)N(c3ccccc3)C(=S)N(c3ccccc3)C2=O)o1	–	42	–	–	–	–	69	–
O=Cc1c(C(=O)O)n(Cc2ccccc2F)c2ccccc12	–	–	–	–	–	–	·	·
Cc1ccc(N2C(=O)NC(=O)/C(=C\C=C\c3ccco3)C2=O)cc1	?	42	–	–	–	?	39	–
COC12CCC3(CC1C(C)(O)C(C)(C)C)[C@H]1Cc4ccc(O)c5c4[C@@]3(CCN1CC1CC1)C2O5 (stereo not given in full)	·	·	–	·	·	·	·	·
O=S1(=O)CCN(CCc2c[nH]c3ccccc23)CC1	60	–	–	–	–	+	·	·
SMILES	PABP FP inh	NS3 helicase inh	MLLE-PAM2 inh	DNA FID counter-1	core dimer inh	eIF4H FP inh	NS3 hel confirm	DNA FID counter-2	others
O=C1C=C(N2CC2)c2ccccc2C1=O	·	·	–	·	·	·	·	·
C=CCN1C(=O)NC(=O)/C(=C/c2c(CCN(C)C(=O)c3ccccc3)cc3c(c2OC)OCO3)C1=O	–	54	–	–	–	–	–	–
CCCCn1c(NC(=O)c2ccc(Br)o2)c(C(=O)OCC)c2nc3ccccc3nc21	–	–	–	–	–	–	·	·
CCN1C(=O)NC(=O)/C(=C\c2cn(CC(=O)O)c3ccccc23)C1=O	?	–	·	–	–	?	·	·
O=C(NC1CCCCC1)N1Cc2ccccc2-n2nncc2C1	·	·	–	·	·	·	·	·
CCc1ccc(N2C(=O)CC(=O)NC2=O)cc1	–	–	–	–	–	–	·	·
c1ccc2c(c1)cc1ccc3cccc4ccc2c1c34	·	·	–	·	·	·	·	·
COC(=O)C1=C(c2ccc(OC(F)(F)F)cc2)C[C@@H]2CC[C@H]1N2C(=O)NCCOc1ccccc1Cl	·	·	–	·	·	·	·	·
CCOc1cccc(N2C(=O)CC(=O)NC2=O)c1	–	59	–	–	–	–	–	–
O=C1NC(=O)N(c2ccc(Cl)cc2)C(=O)/C1=C\c1ccc(Sc2nc3ccccc3[nH]2)o1	?	44	–	–	–	?	76	–
CC(C)(C)N1C(=O)NC(=O)/C(=C\c2ccc3c(c2)CCN3CCCCl)C1=O	25	97	–	–	–	–	–	–
Cc1cc(N2CCCC2)ccc1C=C(C#N)C#N	–	–	–	–	–	?	·	·
CC(=O)Nc1ccc(CC(=O)N2CCN(Cc3ccccc3)CC2)cc1	60	–	–	–	–	82	·	·
CC12CCC(=O)C=C1CCC1C2CCC2(C)C(O)(C(=O)CO)CCC12O (stereo not given)	·	·	–	·	·	·	·	·
Cc1ccccc1N1C(=O)/C(=C/c2ccco2)C(=O)NC1=S	74	81	·	–	70	75	83	–
NCCc1ccc(OCc2ccccc2)c(OCc2ccccc2)c1	·	·	–	·	·	·	·	·
O=C1C2CCN(CC2)C12CC2c1ccc(C(F)(F)F)cc1 (stereo not given)	–	39	–	–	–	–	–	–
C=CCN1C(=O)/C(=C\c2ccc(N3CCOCC3)o2)C(=O)NC1=S	–	–	–	–	–	?	·	·
Cc1ccc(/C=C2\C(=O)NC(=S)N(c3cccc(F)c3)C2=O)o1	20	37	–	–	–	–	65	–
